According to publication PMC4809803 (Oncogene, 2015):

Tests used:
[1] = test system: FLT3-ITD-transformed HCD-57 cells; assay: Cell cycle analysis, propidium iodide; format: cell-based, murine; conditions: 100 and 500 nM, 24 hours
[2] = test system: HCD-57 cells expressing FLT3-ITD; assay: XTT cell viability assay, transformed HCD-57; format: cell-based, murine; conditions: 48 hours
parent HCD-57 cells [3] = assay: XTT cell viability assay, parent HCD-57; format: cell-based, murine; conditions: 48 hours, with EPO
[4] = test system: FLT3 signaling in FLT3-D835Y-transformed HCD-57 cells; assay: Cell signaling western blot; format: cell-based, murine; conditions: 3 hours
Summary of the method: (§1)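 EPO-independent retrovirally transformed HCD-57 cells were treated with the indicated inhibitor concentrations for 3 h. They were lysed in whole-cell buffer (25 mM β-glycerophosphate pH 7.3, EDTA/EGTA, 1% Triton X-100, 0.1 M NaCl, 1 mM vanadate, protease inhibitors) and cleared at 13 000×g. Equal total protein was run on SDS gels and immunoblotted for pFLT3 (pY591), pERK1/2 (pT202/pY204), pAKT (pS473), total FLT3/ERK/AKT and GAPDH.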

[5] = test system: FLT3 signaling in FLT3-ITD-transformed HCD-57 cells; assay: Cell signaling western blot; format: cell-based, murine; conditions: 3 hours
Summary of the method: as §1

[6] = test system: FLT3-ITD-transformed HCD-57 cells; assay: Apoptosis assay, annexin V and propidium iodide; format: cell-based, murine; conditions: 100 and 500 nM, 24 hours
parent HCD-57 cells [7] = assay: Apoptosis assay, annexin V and propidium iodide; format: cell-based, murine; conditions: 100 and 500 nM, 24 hours, cultured with EPO
[8] = test system: HCD-57 cells expressing FLT3-D835H; assay: XTT cell viability assay, transformed HCD-57; format: cell-based, murine; conditions: 48 hours
[9] = test system: FLT3-D835Y-transformed HCD-57 cells; assay: Apoptosis assay, annexin V and propidium iodide; format: cell-based, murine; conditions: 100 and 500 nM, 24 hours
[10] = test system: FLT3-D835Y-transformed HCD-57 cells; assay: Cell cycle analysis, propidium iodide; format: cell-based, murine; conditions: 100 and 500 nM, 24 hours
[11] = test system: HCD-57 cells expressing FLT3-D835Y; assay: XTT cell viability assay, transformed HCD-57; format: cell-based, murine; conditions: 48 hours
[12] = test system: HCD-57 cells transformed with JAK2V617F; conditions: XTT, 48 hours

CNC(=O)c1cc(Oc2ccc(NC(=O)Nc3ccc(Cl)c(C(F)(F)F)c3)cc2)ccn1 [sorafenib]
cell cycle distribution (G1, S+G2) [1]: exhibited such an effect only on the FLT3-ITD cells | effect on cell growth/viability [2]: strongly inhibited | effect on cell viability (parent HCD-57 cells [3]): far less active | phosphorylation of FLT3, ERK and Akt [4]: much less effective | phosphorylation of FLT3, ERK and Akt [5]: strong inhibitory effect | percentage of apoptotic and necrotic cells [6]: potent to induce apoptosis and necrosis | apoptosis (parent HCD-57 cells [7]): neither JI6 nor sorafenib displayed significant effects | effect on cell growth/viability [8]: far less active | percentage of apoptotic and necrotic cells [9]: no effect | cell cycle distribution (G1, S+G2) [10]: exhibited such an effect only on the FLT3-ITD cells | effect on cell growth/viability [11]: far less active | effect on cell viability [12]: far less active
